The values that follow come from ChEMBL document CHEMBL1144663, “1-Aryl-tetrahydroisoquinoline analogs as active anti-HIV agents in vitro” (Bioorg Med Chem Lett, 2008).

≈ marks a conversion by molar mass, not a printed value.

Data set [1] deals with Human immunodeficiency virus type 1 reverse transcriptase (Human immunodeficiency virus 1) (UniProt Q72547). Kind of data set: Inhibition of HIV1 recombinant reverse transcriptase at 210 ug/ml.
The nature of data set [2]: Cytotoxicity against human C8166 cells after 72 hrs by MTT method. The data set is classed as cell-based. In short, it runs like this: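 Supernatant discarded, MTT (5 mg/mL in PBS) added for 4 h, formazan dissolved in 50% DMF–20% SDS, absorbance 595/630 nm. CC50 (50% reduction of viable cells) taken from dose–response curve.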
(In general: Tetrazolium assays rely on reduction of a dye to a coloured formazan, in cell work by metabolically active cells.)

The subject of data set [3] is Human immunodeficiency virus 1. Kind of data set: Antiviral activity against HIV1 3B in C8166 cells by syncytium reduction assay. The data set is classed as functional, organism-based. Conditions: Human immunodeficiency virus 1, 3B. In short, it runs like this: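 C8166 cells (4 × 10⁵/mL) exposed to serial compound concentrations and infected with HIV-1 IIIB at MOI 0.06; zidovudine positive control. After 3 days of culture, syncytia counted per well by inverted microscopy; percent inhibition versus infected untreated control; EC50 is concentration protecting cells from viral cytopathogenicity by 50%.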

Data set [4] is described as follows: Selectivity index, ratio of CC50 for C8166 cells to EC50 for HIV1 3B. Format: functional. The procedure, abridged: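 Ratio of CC50 (MTT, uninfected C8166, 72 h) to EC50 (syncytium reduction, HIV-1 IIIB-infected C8166, MOI 0.06, 3 days), both determined in this work.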
For data set [5], the system named is Human immunodeficiency virus. Kind of data set: Inhibition of HIV replication in H9 cells. Format: functional, organism-based. The settings on record: Human immunodeficiency virus 1, H9.
Data set [6] concerns the target Human immunodeficiency virus type 1 reverse transcriptase (Human immunodeficiency virus 1) (UniProt Q72547). Kind of data set: Inhibition of HIV1 recombinant reverse transcriptase at 200 ug/ml.

Take `CC1NCCc2ccc(O)c(O)c21` (centres undefined): the Inhibition (commonly the relative decrease from the control value, in per cent) in data set [1] amounted to 48%.
For `Oc1cc2c(cc1O)C(c1cccc3ccccc13)NCC2` (centres undefined), half-maximal cytotoxicity in data set [2] (CC50 at 72 h) was put at 47.4 µM. Moreover, the response in data set [3] was half-maximal at 33.2 µM (EC50). The “Ratio CC50/EC50” value in data set [4] is 1.9.
For `CC1NCCc2cc(O)c(O)cc21` (centres undefined), a half-maximal response in data set [5] (EC50) required 0.117 µg/mL (≈ 0.653 µM).
With `COc1cc2c(cc1OC)C(c1cccc3ccccc13)NCC2` (centres undefined), in data set [2], the CC50 (in general, the concentration giving 50% cytotoxicity) at 72 h came out at 64.8 µM. Also, in data set [3], it took 22.6 µM to reach a half-maximal effect (EC50). The “Ratio CC50/EC50” value in data set [4] was determined as 2.9.
In the same order, the values of `N#Cc1ccc(C2NCCc3cc(O)c(O)cc32)cc1` (centres undefined) are greater than 752 µM, 53.7 µM and greater than 14.
For the compound `COc1cc2c(cc1OC)C(c1ccccc1)NCC2` (centres undefined), the CC50 at 72 h in data set [2] is 294 µM. In data set [3], the midpoint of the response, the EC50, lay at 120 µM. For the same compound, in data set [4], the “Ratio CC50/EC50” value worked out at 2.4.
In the same order, the values of `Cc1ccccc1C1NCCc2cc(O)c(O)cc21` (centres undefined) are greater than 784 µM, 61.9 µM and greater than 13.
Compound `COc1cc2c(cc1OC)C(c1ccccc1C)NCC2` (centres undefined) returned a CC50 at 72 h in data set [2] of 197 µM. The EC50 (in general, the concentration at which the effect is half-maximal) in data set [3] was 42.5 µM. Also, the “Ratio CC50/EC50” value in data set [4] is 4.6.
`COc1ccc(C2NCCc3cc(O)c(O)cc32)c(OC)c1` (centres undefined): in data set [2], the CC50 at 72 h was greater than 664 µM. Moreover, the EC50 in data set [3] came out at 46.5 µM. In addition, in data set [4], the “Ratio CC50/EC50” value is on record as greater than 14.
For `COc1cc2c(cc1OC)C(c1ccccn1)NCC2` (centres undefined) the same measures were 444 µM, 171 µM and 2.8.
On to `COc1cc2c(cc1OC)C(c1cccc(Cl)c1)NCC2` (centres undefined), for which, in data set [2], the CC50 at 72 h was determined as 184 µM. This compound also came in with an EC50 in data set [3] of 31.8 µM. Further, the “Ratio CC50/EC50” value in data set [4] is 5.9.
`Oc1cc2c(cc1O)C(c1ccc(Br)cc1)NCC2` (centres undefined) returned a CC50 at 72 h in data set [2] greater than 625 µM. This compound had a concentration giving a half-maximal response (EC50) in data set [3] of 36.2 µM. For the same compound, the “Ratio CC50/EC50” value in data set [4] is listed as greater than 18.
In turn, `Oc1cc2c(cc1O)C(c1cccc(Br)c1)NCC2` (centres undefined) displayed a CC50 at 72 h in data set [2] greater than 625 µM. The EC50 in data set [3] is 53.5 µM. The “Ratio CC50/EC50” value in data set [4] is greater than 12.
Turning to `COc1cc2c(cc1O)[C@@H](Cc1ccc(O)cc1)NCC2`, in data set [5], the response was half-maximal at 0.8 µg/mL (≈ 2.8 µM) (EC50).
Take `Cc1ccc(C2NCCc3cc(O)c(O)cc32)cc1` (centres undefined): the CC50 at 72 h in data set [2] is greater than 784 µM. Also, in data set [3], the EC50 stood at 8.2 µM. For the same compound, the Inhibition in data set [6] worked out at 28%. For the same compound, the “Ratio CC50/EC50” value in data set [4] was greater than 95.
With `COc1ccc(C2NCCc3cc(OC)c(OC)cc32)cc1` (centres undefined), the CC50 at 72 h in data set [2] came to 312 µM. Also, in data set [3], a half-maximal effect (EC50) was put at 127 µM. In data set [4], the “Ratio CC50/EC50” value is 2.5.
Compound `COc1cc2c(cc1OC)C(c1ccc(Br)cc1)NCC2` (centres undefined) showed a CC50 at 72 h in data set [2] of 37.9 µM. The compound also returned an EC50 in data set [3] of 16.9 µM. Moreover, the “Ratio CC50/EC50” value in data set [4] amounted to 2.2.
Consider `COc1cc2c(cc1OC)C(c1ccccc1OC)NCC2` (centres undefined), for which, in data set [2], the midpoint of cytotoxicity, the CC50 at 72 h, lay at 555 µM. Also, the EC50 in data set [3] amounted to 45.9 µM. In data set [4], the “Ratio CC50/EC50” value was 12.
`Oc1cc2c(cc1O)C(c1ccco1)NCC2` (centres undefined): the CC50 at 72 h in data set [2] is greater than 866 µM. The compound also had an EC50 in data set [3] of 61.7 µM. Also, the “Ratio CC50/EC50” value in data set [4] is reported as greater than 14.
The compound `Oc1cc2c(cc1O)C(c1ccc(C(F)(F)F)cc1)NCC2` (centres undefined) gave a 50% cytotoxic concentration (CC50) at 72 h in data set [2] of 42.3 µM. The compound further yielded an EC50 in data set [3] of 27.6 µM. Further, in data set [4], the “Ratio CC50/EC50” value is listed as 1.5.
Consider `COc1cc2c(cc1OC)C(c1ccc3ccccc3c1)NCC2` (centres undefined), for which the half-maximal cytotoxic concentration (CC50) at 72 h in data set [2] is 54.6 µM. Moreover, in data set [3], the EC50 came out at 6.9 µM. Also, the “Ratio CC50/EC50” value in data set [4] was determined as 7.9.
For the compound `COc1cc2c(cc1OC)C(c1ccccc1Cl)NCC2` (centres undefined), the midpoint of cytotoxicity in data set [2], the CC50 at 72 h, lay at 249 µM. In data set [3], this compound returned a concentration for a half-maximal effect (EC50) of 58.4 µM. Also, the “Ratio CC50/EC50” value in data set [4] turned out to be 4.3.
Take `COc1ccc(C2NCCc3cc(O)c(O)cc32)cc1` (centres undefined): the CC50 at 72 h in data set [2] was greater than 738 µM. For the same compound, the EC50 in data set [3] amounted to 34.1 µM. Besides, in data set [4], the “Ratio CC50/EC50” value is recorded as greater than 22.
For `COc1ccccc1C1NCCc2cc(O)c(O)cc21` (centres undefined), the CC50 at 72 h in data set [2] is greater than 738 µM. The EC50 in data set [3] was 42.2 µM. Also, the “Ratio CC50/EC50” value in data set [4] is given as greater than 18.
In data set [2], `COc1cc2c(cc1OC)C(c1ccc(C)cc1)NCC2` (centres undefined) yielded a CC50 at 72 h of 281 µM. Moreover, the EC50 in data set [3] worked out at 67.3 µM. In addition, the “Ratio CC50/EC50” value in data set [4] worked out at 4.2.
In turn, `COc1cc2c(cc1OC)C(c1ccc(C(F)(F)F)cc1)NCC2` (centres undefined) returned a CC50 at 72 h in data set [2] of 30.9 µM. The compound also showed an EC50 in data set [3] of 27.8 µM. The “Ratio CC50/EC50” value in data set [4] is given as less than 1.
In turn, `Oc1cc2c(cc1O)C(c1cccc(Cl)c1)NCC2` (centres undefined) returned a CC50 at 72 h in data set [2] greater than 727 µM. The compound also came in with an EC50 in data set [3] of 4.6 µM. For the same compound, the Inhibition in data set [6] was found to be 20%. Moreover, the “Ratio CC50/EC50” value in data set [4] is given as greater than 159.
Turning to `Oc1cc2c(cc1O)C(c1ccccn1)NCC2` (centres undefined), the CC50 at 72 h in data set [2] was greater than 826 µM. It took 48.4 µM to reach a half-maximal effect in data set [3] (EC50). Besides, the “Ratio CC50/EC50” value in data set [4] is greater than 11.
As for `COc1cc2c(cc1OC)C(c1ccccc1Br)NCC2` (centres undefined), half-maximal cytotoxicity in data set [2] (CC50 at 72 h) was put at 89 µM. This compound also gave an EC50 in data set [3] of 31.3 µM. The “Ratio CC50/EC50” value in data set [4] was 2.8.
For the compound `Oc1cc2c(cc1O)C(c1ccccc1Cl)NCC2` (centres undefined), the CC50 at 72 h in data set [2] was greater than 727 µM. Also, the EC50 in data set [3] was 51.8 µM. Moreover, the “Ratio CC50/EC50” value in data set [4] is on record as greater than 14.
For the compound `COc1ccc(C2NCCc3cc(OC)c(OC)cc32)c(OC)c1` (centres undefined), in data set [2], it took 227 µM to reach half-maximal cytotoxicity (CC50 at 72 h). This compound came in with an EC50 in data set [3] of 43.8 µM. Further, the “Ratio CC50/EC50” value in data set [4] came out at 5.2.
On to `Cc1cn([C@H]2C[C@H](N=[N+]=[N-])[C@@H](CO)O2)c(=O)[nH]c1=O` [ZIDOVUDINE], for which the CC50 at 72 h in data set [2] is greater than 749 µM. The compound also had an EC50 in data set [3] of 0.011 µM. In data set [4], the “Ratio CC50/EC50” value is recorded as greater than 68091.
`Oc1cc2c(cc1O)C(c1ccccc1Br)NCC2` (centres undefined) yielded a CC50 at 72 h in data set [2] greater than 625 µM. The EC50 in data set [3] was determined as 23.7 µM. The “Ratio CC50/EC50” value in data set [4] is recorded as greater than 26.
Take `COc1cc2c(cc1OC)C(c1cccc(Br)c1)NCC2` (centres undefined): it took 107 µM to reach half-maximal cytotoxicity in data set [2] (CC50 at 72 h). For the same compound, the EC50 in data set [3] was determined as 43.5 µM. For the same compound, the “Ratio CC50/EC50” value in data set [4] amounted to 2.4.
In data set [2], `COc1cc2c(cc1OC)C(c1ccco1)NCC2` (centres undefined) showed a CC50 at 72 h of 572 µM. Further, a half-maximal effect in data set [3] (EC50) was put at 152 µM. In data set [4], the “Ratio CC50/EC50” value is listed as 3.8.
In data set [2], `COc1cc2c(cc1OC)C(c1ccccc1F)NCC2` (centres undefined) registered a CC50 at 72 h of 175 µM. Besides, the EC50 in data set [3] was determined as 69 µM. Moreover, the “Ratio CC50/EC50” value in data set [4] is listed as 2.8.
In the same order, the values of `Oc1cc2c(cc1O)C(c1ccccc1F)NCC2` (centres undefined) are greater than 772 µM, 58.4 µM and greater than 13.
The compound `Oc1cc2c(cc1O)C(c1ccc3ccccc3c1)NCC2` (centres undefined) yielded a CC50 at 72 h in data set [2] greater than 687 µM. In data set [3], this compound registered an EC50 of 5.3 µM. For the same compound, the Inhibition in data set [6] came out at 30%. Moreover, the “Ratio CC50/EC50” value in data set [4] was greater than 130.
Compound `Oc1cc2c(cc1O)C(c1ccccc1)NCC2` (centres undefined) had a CC50 at 72 h in data set [2] greater than 830 µM. Further, the EC50 in data set [3] was found to be 67.3 µM. For the same compound, the “Ratio CC50/EC50” value in data set [4] is given as greater than 12.
